The sample as a whole holds a higher share of hits than the screen did.
DTT redox prof: compounds producing H2O2 with reducing agent – biochemical, NIH compound library profiling, artefact control for MLSCN library redox annotation, primary screen | DTT-dependent redox cycling H2O2, phenol red/HRP absorbance; 100% = 100 µM peroxide control, 0% = buffer | actives 0.03% (n = 200,000) | activation, % at 10 µM;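 active = activation of at least 50% relative to the plate's high and low controls in the primary single-dose screen; inactive = activation below 50%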;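 also: compound incubated with DTT at 0.8 mM final as the reducing agent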
PfGluPho inh: PfG6PD enzyme inhibitors, primary screen, biochemical, fluorescence intensity, uHTS; glucose-6-phosphate dehydrogenase-6-phosphogluconolactonase (Plasmodium falciparum 3D7); PfGluPho enzyme, NADPH resazurin-diaphorase fluorescence; inhibition, % at 20 µM; actives 0.78% (n = 350,000); AID 504690, 2011;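 active = inhibition reaching at least a set limit at 20 µM in the primary screen, cut at about 59% in these data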;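 also: 0% = DMSO wells with substrate and 100% = DMSO wells lacking glucose-6-phosphate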
Diaph act CS: compounds boosting diaphorase resazurin reduction – biochemical, uHTS, resorufin fluorescence, counter-screen for diaphorase-coupled primary assays, primary screen. Diaphorase/resazurin coupled assay, 16 min; hits give high values; 1 = vehicle wells, 0 = NADH-free wells. actives 0.005% (n = 190,000). activation factor at 20 µM. AID 1229, 2008;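 active = diaphorase activity raised at least twofold by the compound at 20 µM; inactive = activation factor below 2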
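Assay system: bacterial diaphorase enzyme (C. kluyveri) / Input: enzyme 0.07 U/mL final / Medium: 50 mM HEPES pH 7.4 with 4.542 mM MgCl2, 0.005% Tween 20 / Doses: single compound dose of 20 µM, 1% DMSO final / Incubation: 16 min enzyme reaction, ambient temperature / Signal: fluorescence, excitation 544 nm and emission 590 nm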
Lmaj promast: Leishmania major promastigote growth inhibition, primary screen; Leishmania major promastigotes, resazurin fluorescence viability; inhibition, % at 10 µM; actives 9% (n = 200,000);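 also: promastigotes grown with compound for 44 hours at 28 °C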
Diaphorase inh: diaphorase inhibitors and chemical oxidizers, primary screen, counter-screen for diaphorase-coupled primary assays, biochemical, uHTS, resorufin fluorescence | diaphorase resazurin-to-resorufin fluorescence, NADH, 16 min; bacterial (C. kluyveri) enzyme, not human | inhibition, % at 20 µM | actives 0.69% (n = 190,000) | AID 1217, 2008;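 active = primary screen inhibition at 20 µM above a set limit, cut at about 50% in these data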;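 also: plate controls were DMSO with full reaction for no effect and wells lacking NADH for full effect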
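Assay system: diaphorase enzyme from Clostridium kluyveri. Quantity: enzyme working solution with 0.14 U/mL diaphorase. Schedule: reaction incubation of 16 min at room temperature. Technique: resorufin fluorescence, excitation 544 nm, emission 590 nm. Controls: No-NADH positive control and DMSO neutral control.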
G6PDH CS: L. mesenteroides G6PDH inhibitors, counter-screen for G6PDH-coupled screening assays, biochemical, Leuconostoc mesenteroides enzyme; Purified L. mesenteroides G6PDH, diaphorase/resazurin coupled fluorescence, 45 min; actives 0.12% (n = 200,000); glucose-6-phosphate dehydrogenase [Leuconostoc mesenteroides]; AID 1020, 2008; inhibition, % at 5 µM
Numbers without * were called inactive; . = no result shown. Rule as the data show it, unless noted: active = inhibition above about 50%; inactive = the rest.

SMILES	DTT redox prof	PfGluPho inh	Diaph act CS	Lmaj promast	Diaphorase inh	G6PDH CS
Cc1cc2c(cc1S(=O)(=O)Nc1cccc(F)c1)n(C)c(=O)c(=O)n2C	.	15	.	.	.	.
Cc1ccc2nc(-c3ccsc3)c(NC3CCCC3)n2c1	-1	19	0.9	35	9	5
COC(=O)C1=C(CN2CCc3ccccc32)NC(=O)NC1c1cc(C)ccc1C (stereo not given)	2	3	0.9	70*	12	7
COc1cccc(NC(=O)COC(=O)c2ccc(C)c(S(=O)(=O)N3CCCCC3)c2)c1	.	1	.	.	.	.
CN1CCN(CCCNC(=O)c2ccc(/C=C3\Oc4ccccc4N(Cc4ccccc4F)C3=O)cc2)CC1	.	-36	.	.	.	.
Cc1cc(NC(=O)c2cc([N+](=O)[O-])cc([N+](=O)[O-])c2)n(-c2ccccc2)n1	0	8	0.8	89*	17	-5
COC(=O)c1ccc(NC(=O)Cc2ccc(F)cc2)cc1	0	8	0.9	68*	9	-2
CC(O)CNCCCOc1cccc(Oc2ccccc2)c1 (stereo not given)	0	-3	1	99*	4	-3
NS(=O)(=O)c1ccc(CNC(=O)C2(c3ccc(Cl)cc3)CC2)cc1	-1	-11	0.9	85*	8	10
O=C(CCCc1c[nH]c2ccccc12)Nc1ccc2ccccc2c1	1	10	0.8	52*	19	-2
CCc1nc2c(c(=O)c3ccccc3n2C)c(=O)n1-c1ccc(F)cc1	0	53	0.3	2	74*	-1
Cc1ccc(C)c(N2CC(C(=O)O)CC2=O)c1 (stereo not given)	-1	-7	0.9	-6	5	24
Cc1ccc2nc(/C(C#N)=C\c3ccc([N+](=O)[O-])o3)[nH]c2c1	-8	43	0.7	100*	29	13
CSc1nc(N)nc2c1ncn2CC(=O)N[C@H](CO)Cc1c[nH]c2ccccc12	.	19	.	.	.	.
c1ccc2cc(OCCCn3ccnc3)ccc2c1	.	-6	.	.	.	.
CC(=C1C(=O)c2ccccc2C1=O)N1CCc2ccccc2C1	-3	-17	0.8	92*	20	7
O=C(O)CSc1cc(C(=O)c2ccccc2O)cn2c(=O)c3c4c(sc3nc12)CCCC4	.	-28	.	.	.	.
O=S(=O)(c1ccccc1)N1CCN(Cc2ccccc2C(F)(F)F)CC1	1	-1	0.8	92*	21	10
CCCCN(C)CCn1c(=S)[nH]c2ccc(N3CCOCC3)cc2c1=O	-1	12	1	-2	3	-18
N/C(=N\OC(=O)COc1ccc2ccccc2c1Br)c1ccncc1	0	.	0.7	4	25	6
COc1ccc(CN(C)C(=O)c2ccc3c(=O)n4c(nc3c2)CCC4)cc1	.	0	.	.	.	.
COc1ccc(Cl)cc1Nc1nc(-c2sc(NC(=O)C(C)(C)C)nc2C)cs1	-4	31	0.8	96*	20	1
CCNc1nc(NC(C)(C)C)nc(N2CCCCC2)n1	0	14	1	95*	3	12
Cc1ccc(S(=O)(=O)CC(C)N2CCN(C3CCCCC3)CC2)cc1 (stereo not given)	5	-1	1	90*	4	6
CCOC(=O)c1ccc(N2CSC3=C(C#N)C(c4cccs4)CC(=O)N3C2)cc1 (stereo not given)	-1	48	0.5	-8	47	3
Cc1cc2ncn(/N=C/c3ccc([N+](=O)[O-])s3)c2cc1C	0	1	0.9	100*	11	-21

From PubChem BioAssay
